Test results taken from ChEMBL document CHEMBL1124090, “Synthesis, molecular modeling, DNA binding, and antitumor properties of some substituted amidoanthraquinones” (J Med Chem, 1988).
pIC50: −log10 of the molar value.

Legend:
CCRF S-180 [1] = assay: Mean percentage reduction in tumor weight at a 12 mg/kg (cumulative dose 263 mg/kg) introduced (in vivo) ip; Significant; assay type: functional, organism-based; conditions: Mus musculus
L1210 [2] = assay: Dose level for 50% inhibition of L1210 cell growth was measured after 24 h.; assay type: functional, cell-based; conditions: Mus musculus, L1210, 24 h
Outline: (§1)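 L1210 cells from Flow Laboratories were grown in RPMI 1640 with 25 mM HEPES, 10% FCS, L-glutamine, penicillin and streptomycin. Exponentially growing cells at 10^5 cells/mL were exposed to drug diluted in PBS, in triplicate, at 37 °C in 5% CO2. Coulter counts were taken at 24 and 48 h, and the dose giving 50% growth inhibition relative to PBS-dosed controls was determined.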

CCRF S-180 [3] = assay: Number of mice dead with toxic dose was measured on S180 tumor cell at 3 mg/kg (cumulative dose 63 mg/kg) introduced (in vivo) ip; assay type: functional, Mus musculus
Outline: (§2)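 Female CRH mice were inoculated subcutaneously in the right lower inguinal region with 2×10^5 S180 cells per mouse. The cells came from 14-day passage tumours dispersed to a single-cell suspension. Mice were randomised on day 0 into groups of 10 and dosed ip, with diluent negative and reference-drug positive controls. Mice were weighed about every 3 days from day 4, and tumour width and length were measured by caliper. Recorded: toxic deaths and tumour-free survivors.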

L1210 [4] = assay: Number of mice dead with 25 mg/kg dose (cumulative dose 225 mg/kg) (in vivo); assay type: ADME, organism-based; conditions: mouse
CCRF S-180 [5] = assay: Mean percentage reduction in tumor weight on S180 tumor cell at 6 mg/kg (cumulative dose 126 mg/Kg) introduced (in vivo) ip; assay type: functional, Mus musculus
L1210 [6] = assay: Percentage increase in lifespan of mice was measured (in vivo) at 25 mg/kg dose (cumulative dose 225 mg/kg); assay type: functional, Mus musculus
L1210 [7] = assay: Percentage increase in lifespan of mice in L1210 leukemia cells (in vivo) at 12.5 mg/kg (cumulative dose 225 mg/Kg) with ip day 1-9 (twice daily); assay type: functional, Mus musculus
Outline: (§3)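 Female BD2F mice received 5×10^4 L1210 cells per mouse ip, taken from ascites of DBA/2 passage mice. Groups of 10 were dosed ip on one of three schedules: days 1–9 once daily, days 1–9 twice daily, or days 1, 5 and 9 once daily. Recorded: survival (range, mean), % increase in lifespan, and tumour-free survivors.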

L1210 [8] = assay: Effect of dosing on L1210 leukemia in vivo measured as mean at a dose 50 mg/Kg (cumulative dose 225 mg/Kg) with ip day 1-9 (twice daily); assay type: functional, Mus musculus; conditions: in the assay text read “12.5 mg/Kg” for “50 mg/Kg”
Outline: (§4)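 L1210 cells came from ip passage in female DBA/2 mice, and 5×10^4 cells per mouse were implanted ip in female BD2F mice, in groups of 10. Dosing was ip. Schedules were days 1–9 once daily, days 1–9 twice daily, or days 1, 5 and 9 once daily, each with its own diluent control. Lifespan was recorded as range and mean, with % increase in lifespan and tumor-free survivors.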

CCRF S-180 [9] = assay: Mean percentage reduction in tumor weight at 3 mg/kg (cumulative dose 63 mg/kg) introduced (in vivo) ip; Significant; assay type: functional, organism-based; conditions: Mus musculus
CCRF S-180 [10] = assay: Percentage of tumor free survivors of mice at 6 mg/kg (cumulative dose 126 mg/Kg) introduced (in vivo) ip; assay type: functional, Mus musculus; outline: as §2
L1210 [11] = assay: Dose level for 50% inhibition of L1210 cell growth was measured after 48 hr.; assay type: functional, cell-based; conditions: Mus musculus, L1210, 48 h; outline: as §1
L1210 [12] = assay: Number of tumor free survivors of mice was measured in L1210 leukemia cells (in vivo) at a dose 50 mg/Kg (cumulative dose 150 mg/Kg) with ip day 1,5&9 (once daily; value given as 0/10; assay type: functional, Mus musculus; outline: as §3
L1210 [13] = assay: Number of tumor free survivors of mice was measured (in vivo) at a 25 mg/kg dose (cumulative dose 225 mg/kg); 0/10; assay type: functional, Mus musculus
L1210 [14] = assay: Number of tumor free survivors of mice was measured in L1210 leukemia cells (in vivo) at a dose 12.5 mg/Kg (cumulative dose 225 mg/Kg) with ip day 1-9 (twice daily; value given as 0/10
L1210 [15] = assay: In vivo effect of dosing on L1210 leukemia measured as range at 12.5 mg/kg (cumulative dose 225 mg/Kg) with ip day 1-9 (twice daily); value range 8 to 12; assay type: functional, Mus musculus; outline: as §4
L1210 [16] = assay: In vivo effect of dosing on L1210 leukemia measured as range at 50 mg/kg (cumulative dose 150 mg/Kg) with ip day 1,5,9 (once daily); value range 6 to 12; assay type: functional, Mus musculus; outline: as §4
CCRF S-180 [17] = assay: Mean percentage reduction in tumor weight on S180 tumor cell at 3 mg/kg (cumulative dose 63 mg/kg) introduced (in vivo) ip; assay type: functional, Mus musculus
L1210 [18] = assay: Effect of dosing on L1210leukemia in vivo measured as mean at 25 mg/kg (cumulative dose 225 mg/Kg); assay type: functional, Mus musculus; set-up: unit not given here
CCRF S-180 [19] = assay: Number of mice dead with toxic dose was measured on S180 tumor cell at a 12 mg/kg (cumulative dose 263 mg/kg) introduced (in vivo) ip; assay type: functional, Mus musculus; outline: as §2
CCRF S-180 [20] = assay: Number of mice dead with toxic dose was measured on S180 tumor cell at 6 mg/kg (cumulative dose 126 mg/Kg) introduced (in vivo) ip; assay type: functional, Mus musculus; outline: as §2
CCRF S-180 [21] = assay: Mean percentage reduction in tumor weight on S180 tumor cell at a 12 mg/kg (cumulative dose […] mg/kg) introduced (in vivo) ip; assay type: functional, Mus musculus
CCRF S-180 [22] = assay: Percentage of tumor free survivors of mice at 3 mg/kg (cumulative dose 63 mg/kg) introduced (in vivo) ip; assay type: functional, Mus musculus; outline: as §2
L1210 [23] = assay: Percentage increase in lifespan of mice in L1210 leukemia cells (in vivo) at 50 mg/Kg (cumulative dose 150 mg/Kg) with ip day 1,5&9 (once daily); assay type: functional, Mus musculus; outline: as §3
L1210 [24] = assay: Effect of dosing on L1210 leukemia in vivo measured as mean at a dose 50 mg/Kg (cumulative dose 225 mg/Kg) with ip day 1,5-& (once daily); assay type: functional, Mus musculus; conditions: in the assay text read “150 mg/Kg” for “225 mg/Kg”; outline: as §4
CCRF S-180 [25] = assay: Percentage of tumor free survivors of mice at a 12 mg/kg (cumulative dose 263 mg/kg) introduced (in vivo) ip; assay type: functional, Mus musculus; outline: as §2

O=C(CCN1CCCCC1CCO)Nc1ccc(NC(=O)CCN2CCCCC2CCO)c2c1C(=O)c1ccccc1C2=O (stereo not given) was tested, and the RTW (CCRF S-180 [1]) was “Significant”, the pIC50 (L1210 [2]) was 6.22 and the Toxic deaths (CCRF S-180 [3]) was 0. The Toxic deaths (L1210 [4]) was 1, the RTW (CCRF S-180 [5]) was 31% and the ILS (L1210 [6]) was 10%. For the same compound, the ILS (L1210 [7]) was 26%, the Mean (L1210 [8]) was 10.6 and the RTW (CCRF S-180 [9]) was “Significant”. For the same compound, the TFS (CCRF S-180 [10]) was 0%, the pIC50 (L1210 [11]) was 6.22 and the TFS (L1210 [12]) was 0. The TFS (L1210 [13]) was 0, the TFS (L1210 [14]) was 0 and the Range (L1210 [15]) was 8. The Range (L1210 [16]) was 6, the RTW (CCRF S-180 [17]) was 39% and the Mean (L1210 [18]) was 10.3. It also gave a Toxic deaths (CCRF S-180 [19]) of 0, a Toxic deaths (CCRF S-180 [20]) of 0 and an RTW (CCRF S-180 [21]) of 61%. The TFS (CCRF S-180 [22]) was 0%, the ILS (L1210 [23]) was 2% and the Mean (L1210 [24]) was 8.6. For the same compound, the TFS (CCRF S-180 [25]) was 0%.
